# Only some compounds are listed: those with a hit (about 2.3% of all), similar ones and a draw of the others.
# OXTR agonist: human OXTR agonism; CHO-OTR cells, Fluo-8 calcium fluorescence; normalized: DMSO 0%, oxytocin 100%; P30559; 320,000 compounds, 0.32% hits; activation, % at 3 µM; AID 2435;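 active = activation above the mean of all tested compounds plus 3 SD, cutoff set per screening run, cut at about 20% in these data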;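 also: peak over basal fluorescence ratio from a 100 s FLIPR kinetic read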
# V1aR counter: V1a receptor agonism, counter-screen for OXTR agonists. activation, % at 3 µM. 320,000 compounds, 0.25% hits. P37288. CHO-V1R cells, Fluo-8 calcium fluorescence, agonist mode; 0% DMSO, 100% 3 nM vasopressin;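 active = activation above the mean activation of all tested compounds plus 3 SD, per screening run, cut at about 20% in these data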;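 also: signal is peak over basal fluorescence ratio across a 100 second FLIPR read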
# Target sequence (P37288 whole entry, looked up): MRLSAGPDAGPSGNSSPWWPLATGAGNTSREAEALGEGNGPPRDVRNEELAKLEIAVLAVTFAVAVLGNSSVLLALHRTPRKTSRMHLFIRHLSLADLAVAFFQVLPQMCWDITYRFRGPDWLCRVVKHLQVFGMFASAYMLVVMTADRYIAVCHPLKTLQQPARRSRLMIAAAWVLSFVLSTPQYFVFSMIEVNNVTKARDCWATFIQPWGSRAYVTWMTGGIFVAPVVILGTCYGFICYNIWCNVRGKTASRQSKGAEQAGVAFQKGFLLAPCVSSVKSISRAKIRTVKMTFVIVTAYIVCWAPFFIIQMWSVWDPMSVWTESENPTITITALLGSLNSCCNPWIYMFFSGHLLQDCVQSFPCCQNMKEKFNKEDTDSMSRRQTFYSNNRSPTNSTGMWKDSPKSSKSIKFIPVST
# OXTR potentiate: potentiates the human oxytocin receptor response; P30559; CHO-OTR cells, Fluo-8 calcium fluorescence, potentiator mode; 0% = oxytocin EC15, 100% = EC100; activation, % at 3 µM; 320,000 compounds, 0.061% hits;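 active = activation above that plate's cutoff, the mean activation of tested compounds plus 3 SD, cut at about 6.6% in these data, passing the limit was not always enough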;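 also: 100% uses oxytocin at 75 nM as the full agonist control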
#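 Assay system: CHO-OTR cells, human receptor / Also added: oxytocin at about EC15, sub-maximal agonist stimulus / Dosing: single dose, 3.0 µM nominal final compound concentration / Incubation: 6 min pre-incubation, 100 s read / Technique: Fluo-8 calcium dye fluorescence / Read-out: % activation vs EC15 and EC100 oxytocin / Benchmarks: EC15 oxytocin low, 75 nM oxytocin high / Replicates: singlicate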
# TAAR1 agonist: human TAAR1 agonism; AID 624467; 360,000 compounds, 0.99% hits; activation, % at 3 µM; CHO RD-HGA16 TAAR1, Fluo-8 calcium fluorescence; vehicle wells 0%, saturating PEA agonist 100%;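 active = activation above the mean activation of all test compounds in the run plus 3 SD, cut at about 38% in these data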
# Target sequence (Q96RJ0 whole entry, looked up): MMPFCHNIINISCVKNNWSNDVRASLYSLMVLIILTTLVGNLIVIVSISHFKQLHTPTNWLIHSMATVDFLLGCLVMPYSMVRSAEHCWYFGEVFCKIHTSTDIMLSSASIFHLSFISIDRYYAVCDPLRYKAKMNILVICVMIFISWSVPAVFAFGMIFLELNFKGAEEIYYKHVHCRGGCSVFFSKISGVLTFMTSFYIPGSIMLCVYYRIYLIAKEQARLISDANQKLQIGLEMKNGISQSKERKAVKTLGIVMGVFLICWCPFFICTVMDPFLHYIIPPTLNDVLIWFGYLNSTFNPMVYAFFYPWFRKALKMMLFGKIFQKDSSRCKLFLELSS
#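 Assay system – CHO-derived RD-HGA16 cells with stable Gα16 and human TAAR1 · Compound dosing – one-point dosing at 3 µM (nominal) · Incubation – 17-24 h seeding, 75 min 37 °C dye, 30 min RT · Measured by – kinetic Fluo-8 calcium fluorescence · Control set – DMSO vehicle as 0%, PEA at EC100 as 100% · Repeats – single well for each compound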
# TAAR1 antag: antagonists of human TAAR1. inhibition, % at 3 µM. Q96RJ0. CHO RD-HGA16 TAAR1, Fluo-8 calcium fluorescence, antagonist. 360,000 compounds, 1.5% hits;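 active = inhibition above a per-plate cutoff, the mean inhibition of test compounds on that plate plus 3 SD, cut at about 49% in these data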;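 also: 0% = DMSO plus EC80 beta-PEA response and 100% = DMSO alone without agonist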
#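 Test system – hTAAR1-expressing CHO RD-HGA16 cells, Gα16-coupled · Reagent – β-PEA at EC80 concentration, post-compound challenge · Compound dosing – 3 µM, single point · Timing – 140 s kinetic read after compound, 140 s after agonist · Detection – Fluo-8 intracellular calcium dye fluorescence, real-time kinetic reads · Control set – DMSO and EC80 PEA controls · Repeats – n of 1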
# TAAR1 ag conf: human TAAR1 agonism, confirmed. shares compounds with TAAR1 agonist. CHO RD-HGA16 TAAR1, Fluo-8 calcium fluorescence; scaled: DMSO 0%, maximal phenethylamine 100%. AID 651783. activation, % at 3 µM. 2,400 compounds, 82% hits;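 active = activation above a cutoff set at the run's mean compound activation plus 3 SD, cut at about 39% in these data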
# Ga16 ag counter: counter-screen for TAAR1 agonists: nonselective agonists in parental cells; CHO-Ga16 parental, Fluo-8 calcium fluorescence; normalized to maximal ATP response, DMSO zero; activation, % at 3 µM; 2,400 compounds, 50% hits; shares compounds with TAAR1 agonist;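 active = activation above the run cutoff, the mean activation over all tested wells plus 3 SD, cut at about 12% in these data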;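 also: 0% = DMSO wells and 100% = maximal ATP response on the peak over basal ratio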
# TAAR1 desensitize: counter-screen for human TAAR1 agonists: agonists that desensitize TAAR1. AID 651951. 2,400 compounds, 46% hits. inhibition, % at 3 µM. CHO RD-HGA16 hTAAR1, Fluo-8 calcium, beta-PEA response inhibition. shares compounds with TAAR1 agonist;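 active = inhibition above the run cutoff, the mean inhibition of all test compounds plus 3 SD, cut at about 49% in these data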;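 also: beta-PEA stimulus applied at its EC80; loss of beta-PEA calcium signal after compound pretreatment read as receptor desensitization; 0% = DMSO with beta-PEA at EC80 and 100% = DMSO alone without agonist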
# Ga16 nonsel ant: nonselective Ga16 antagonism, counter-screen | shares compounds with TAAR1 agonist | CHO-Ga16 ATP-induced calcium, Fluo-8 fluorescence | inhibition, % at 3 µM | 2,400 compounds, 39% hits | AID 651952;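 active = inhibition above the plate's mean compound inhibition plus 3 SD, computed per plate, cut at about 22% in these data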;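 also: 0% = EC80 ATP with DMSO and 100% = DMSO wells without ATP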
# * hit, by the source's call; nt = not tested or not shown; + = active, no number.
SMILES,OXTR agonist,V1aR counter,OXTR potentiate,TAAR1 agonist,TAAR1 antag,TAAR1 ag conf,Ga16 ag counter,TAAR1 desensitize,Ga16 nonsel ant
Cc1nc2ccccc2c(=O)n1NC(=O)C1CCCCC1,-1,0,-4,-3,2,nt,nt,nt,nt
O=C(Nc1ccccc1)Nc1nccs1,1,6,-4,47*,18,85*,3,49*,7
CC(Oc1ccccc1F)C(=O)NNC(=O)CCNC(=O)c1ccco1 (stereo not given),1,0,-11,1,-19,nt,nt,nt,nt
CCN(c1ccccc1)S(=O)(=O)c1ccc(C(=O)NCC(c2ccccc2OC)N2CCCC2)cc1 (stereo not given),nt,nt,nt,46*,15,60*,13*,26,25*
Cc1cc(C)n(C2CC(=O)N(c3cc(Cl)cc(Cl)c3)C2=O)n1 (stereo not given),-2,8,-13,-1,11,nt,nt,nt,nt
O=C(COC(=O)/C=C/c1cccc(F)c1)NC1CCCCCC1,-1,2,3,64*,54*,88*,38*,72*,19
COc1ccc(OC2C(=O)N(Cc3ccc(F)cc3)C2c2ccc(OC)c(OC)c2)cc1 (stereo not given),-1,0,-8,5,28,nt,nt,nt,nt
Cc1cccc(OCCCN2CCC(C(O)(c3ccccc3)c3ccccc3)CC2)c1,nt,nt,nt,41*,38,32,16*,27,30*
Cc1nc(C(=O)NNC(=O)c2ccccc2)c(C(F)(F)F)o1,-1,0,-9,1,-11,nt,nt,nt,nt
COc1ccc([N+](=O)[O-])cc1N1C(=O)c2cccc3cccc(c23)C1=O,0,2,-6,1,3,nt,nt,nt,nt
C=CCN=C1NC(c2cccc(C(F)(F)F)c2)C(C(=O)OC)=C(C)N1Cc1ccccc1C(F)(F)F (stereo not given),nt,nt,nt,4,-3,nt,nt,nt,nt
Fc1cccc(CCN2CCNC[C@H]2Cc2cccc3ccccc23)c1,6,3,-14,68*,21,80*,16*,46,27*
CCOC(=O)C1C(=O)C=C(/C=C/c2ccc(N(C)C)cc2)CC1c1ccccc1 (stereo not given),38*,45*,-16,79*,70*,69*,85*,85*,84*
O=C(O)C1C2C=CC(C2)C1C(=O)NCCC1=CCCCC1 (stereo not given),0,1,-1,72*,71*,89*,2,84*,6
O=c1ccnc(NCCc2ccccc2)[nH]1,0,2,-2,nt,nt,nt,2,nt,6
CCN1CCN(c2ccc(NC(=O)CCc3c(C)nc4c(-c5ccccc5)c(C)nn4c3C)cc2)CC1,1,2,-8,nt,nt,nt,8,nt,6
O=C(N/N=C/c1cccc(O)c1)N/N=C/c1cccc(O)c1,0,0,-3,46*,16,81*,1,38,11
Cc1ccc(S(=O)(=O)N2CCOC23CCN(C(=O)c2cc(Cl)ccc2Cl)CC3)cc1,-2,0,-9,0,14,nt,nt,nt,nt
CC(O)[C@H]1CNC(=S)N1CCc1cccc(F)c1 (stereo not given in full),0,0,6,4,3,nt,nt,nt,nt
CCc1ccc(OCC(=O)NC2CCCCC2)c(Br)c1,-1,0,-13,17,-12,nt,nt,nt,nt
O=C(Nc1ncc(S(=O)(=O)c2ccc([N+](=O)[O-])cc2)s1)c1cccc2ccccc12,32*,27*,-20,128*,94*,129*,88*,105*,79*
O=C(Cc1ccccc1)NC(=S)Nc1cc(C(F)(F)F)ccc1Cl,1,12,-13,53*,49*,49*,20*,39,19
O=C(CNCC1CCCCC1)Nc1ccc(OC(F)(F)F)cc1,5,1,-5,74*,41,76*,51*,49*,33*
Fc1ccc(-c2cn3cc(C(F)(F)F)cc(Cl)c3n2)cc1,-2,-1,-1,9,9,nt,nt,nt,nt
COc1ccccc1OCC(=O)NCCSCc1ccc(Cl)cc1,-2,-1,-1,2,6,nt,nt,nt,nt
SMILES,OXTR agonist,V1aR counter,OXTR potentiate,TAAR1 agonist,TAAR1 antag,TAAR1 ag conf,Ga16 ag counter,TAAR1 desensitize,Ga16 nonsel ant
C=CCN=C1NC(c2cccc(Cl)c2)C(C(=O)OC)=C(C)N1Cc1cccc(C(F)(F)F)c1 (stereo not given),nt,nt,nt,67*,81*,36,27*,56*,51*
C/C=C/c1ccc(OCC(O)CNCCc2ccc(OC)cc2)c(OC)c1 (stereo not given),8,5,-18,63*,12,96*,29*,46,11
O=C(NCCCN1CCCC1=O)c1cccnc1,-1,1,0,4,3,nt,nt,nt,nt
O=c1nc(N2CCCC2)nc(Nc2ccccc2)[nH]1,1,1,-9,nt,nt,nt,3,nt,5
CC(C)(C)C1CCC(=NNC(=O)CN(c2ccccc2)S(C)(=O)=O)CC1 (stereo not given),0,0,-10,2,14,nt,nt,nt,nt
Cc1ccc(NS(=O)(=O)c2ccc(C(=O)NCC(c3ccco3)N(C)C)cc2)cc1 (stereo not given),27*,26*,-16,105*,54*,108*,49*,65*,33*
CCN(CC)CCCNC(=S)N(Cc1cccs1)Cc1cc2cc3c(cc2[nH]c1=O)OCCO3,-1,0,-16,3,-13,nt,nt,nt,nt
NC(=O)CCCn1c(C(=O)c2cc(Cl)c(N)c(Cl)c2)c2ccc([N+](=O)[O-])cc2[n+]1[O-],3,1,-11,13,-5,nt,nt,nt,nt
COc1cccc(C(=O)N[C@H](C(=O)N2CCC[C@H]2C(=O)NCCc2ccccc2Cl)C(C)C)c1,nt,nt,nt,71*,78*,85*,4,95*,8
O=C(O)c1cccc(N2C(=O)c3cccc4c(Cl)ccc(c34)C2=O)c1,1,0,-13,0,2,nt,nt,nt,nt
COC(=O)[C@]12C[C@H](CC(=O)NCCc3ccccc3OC)C(=O)N(Cc3ccccc3)C1=C[C@H](C(C)(C)C)O[C@@H]2C,nt,nt,nt,65*,54*,80*,4,53*,6
OC(c1ccccc1)(c1ccccc1)C1CCN(CCCOc2ccncc2)CC1,nt,nt,nt,33,21,nt,nt,nt,nt
COc1ccc(N2CC(NS(=O)(=O)c3cccnc3)CC2=O)cc1OC (stereo not given),-1,-1,-4,2,0,nt,nt,nt,nt
C/C(=C\C=C(C#N)C#N)c1cc(C#N)c(N)o1,nt,nt,nt,99*,37,30,33*,27,25*
c1ccc(CCN=C2CCCc3c2[nH]c2ccccc32)cc1,-2,0,-8,95*,96*,99*,0,101*,9

# Compound activity as filed in PubChem.
